Rows were chosen to be rich in hits. Some 5.4% of all compounds tested hit in one or more screens of this group.
HIV Rev-RRE inh – HIV-1 Rev-RRE binding inhibitors, primary screen, biochemical, FRET, protein-RNA interaction; P05866; inhibition, % at 8 µM; Rev peptide-RRE RNA binding; actives 0.79% (n = 97,000);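 active = inhibition above the screen-wide mean plus 3 SD, cut at about 35% in these data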;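 also: 0% = median DMSO wells and 100% = median Neomycin B control wells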
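Test system – labelled RRE RNA duplex and labelled Rev peptide · Reagent – labelled Rev peptide · Doses – one concentration, 8 µM nominal · Incubation – 5 + 15 min at 25 °C · Signal – FRET fluorescence readout · Read-out basis – % inhibition of FRET ratio versus controls · Control set – DMSO wells as 0% and neomycin B wells as 100% inhibition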
Cav3 T inh – Cav3.2 calcium influx blockers – cell-based, Fluo-4 calcium fluorescence, FDSS, MLSMR library, primary screen; AID 449739, 2010; Voltage-dependent T-type calcium channel subunit alpha-1H (Homo sapiens), O95180; actives 4% (n = 100,000); B-score at 10 µM; Cav3.2-expressing cells; hits give low values;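 active = single-dose well whose peak fluorescence ratio is a statistical outlier from its plate by either plate-standardised score or position-corrected B-score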
EphB4 antag – EphB4-ephrin-B2 interaction antagonists, primary screen, biochemical, TNYL-RAW peptide probe, fluorescence polarization | Ephrin type-B receptor 4 (Homo sapiens), P54760 | EphB4 LBD / TNYL-RAW-Alexa532 peptide | inhibition, % at 7 µM | actives 0.15% (n = 97,000);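 active = inhibition above the screen-wide mean inhibition plus 3 SD, cut at about 15% in these data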;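 also: 0% = DMSO wells and 100% = excess unlabeled TNYL-RAW peptide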
DAT uptake mod – changed hDAT dopamine uptake under cocaine IC80, either direction, primary screen, cocaine antagonist project, cell-based, LLC-PK1 hDAT, [14C]-dopamine uptake, MLSMR. actives 1.3% (n = 110,000). B-score at 10 µM. Sodium-dependent dopamine transporter (Homo sapiens), Q01959. LLC-PK1 hDAT cells, [14C]-dopamine uptake with cocaine IC80; actives deviate in either direction;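 active = Z score or B-score, a plate-position-corrected score, falls beyond the plate's 99.7% confidence bounds, in either direction; inactive = both scores lie inside the 99.7% bounds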;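 also: scored against the spread of the other compound wells on the same plate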
* = called active by the depositor; . = no result given; [ ] = dose if it differs, or a comment.

SMILES	HIV Rev-RRE inh	Cav3 T inh	EphB4 antag	DAT uptake mod
O=C(CSc1nnc(-c2ccccc2)n1Cc1ccco1)NCc1ccc2c(c1)OCO2	4.6	-4.12*	-2.4	1.38
CC(C)(C)C1CCC2(CC1)C(C#N)=C(SCC(=O)NC1CCCCC1)NC(=O)C2C#N (stereo unspecified)	1.1	-4.23*	4.0	-0.0112
CC1CN(Cc2cc(=O)[nH]c(C3CC3)n2)CC(C)O1 (stereo unspecified)	2.5	0.533	-3.6	-6.76*
Cc1ccc(-c2noc(CCC(=O)N(C)c3ccccc3C)n2)cc1	7.3	-5.6*	5.5	1.23
CC1CCC(NC(=O)c2ccc3c(c2)S(=O)(=O)c2ccccc2C3=O)CC1 (stereo unspecified)	.	0.34	.	0.79
Cc1cccc(C)c1OCC(O)CN1CCC(CN2C(=O)c3cccc4cccc(c34)C2=O)CC1 (stereo unspecified)	1.5	-3.81	-1.9	1.62
Cn1cccc1/C=C1\CCC/C(=C\c2cccn2C)C1=O	136.4*[fluorescence artefact?]	-13.1*	4.5	0.183
Cc1cccc(Nc2nc(N)nc(CN3CCN(c4ccccc4F)CC3)n2)c1	0.4	-4.93*	-8.2	.
COc1cccc(NC(=O)Cn2cnc3sc(C)c(S(=O)(=O)N4CCCCC4)c3c2=O)c1	11.1	-1.15	0.8	-0.803
COc1cccc(CN2C(=O)CCC2(C)C(=O)NC2CCCC2)c1 (stereo unspecified)	7.6	-0.731	5.2	-0.934
O=C(CSc1nnnn1C1CCCCC1)N1c2ccccc2Sc2ccccc21	10.8	-6.04*	-3.2	0.257
O=C(COC(=O)CCCc1c[nH]c2ccccc12)Nc1ccc2c(c1)OCO2	10.7	-1.01	9.0	-0.189
O=C(CCC1CCCC1)c1c(O)c2ccccc2oc1=O	1.4	-7.97*	3.8	-3.17*
COC(=O)c1nn(-c2ccccc2)c(-c2ccccc2)c1C(=O)c1ccccc1	3.9	-7.79*	2.1	-1.38
COc1ccccc1N1CCN(C(=O)c2ccccc2Oc2ccccc2)CC1	2.8	-4.73*	-9.8	0.0172
Cc1cccc(NC(=S)NCc2ccc3c(c2)cc(C)n3C)c1C	.	-3.22	.	0.487
CCOC(=O)c1[nH]cnc1C(=O)NC(C)C	-3.6	0.313	-3.5	-1.11
COc1ccc(-c2csc(/C(C#N)=C(\O)CSc3nccn3C)n2)cc1OC	8.3	-0.814	2.2	0.234
Cc1nn(C)c(C)c1S(=O)(=O)N1CCC(C(=O)NC2CCCCCC2)CC1	.	-0.238	.	-2.65*
Cn1c(CSCc2ccc(F)cc2)nnc1SCC(=O)N1CCN(c2ccccc2)CC1	4.8	-1.93	7.2	0.776
CN(CC(=O)Nc1cccc2ccccc12)c1ccc(S(=O)(=O)N2CCOCC2)cn1	-0.1	-0.0701	-4.6	0.0458
CC(O)Cc1cn([C@@H](CCCCNC(=O)OC(C)(C)C)C(=O)N2CCN(C(=O)OC(C)(C)C)CC2)nn1 (stereo partly specified)	.	-0.626	.	-0.34
CC1=C(C(=O)OCc2ccccc2)C(c2cccnc2)c2c(n(C)c(=O)n(C)c2=O)N1 (stereo unspecified)	1.2	-0.00474	-9.2	0.722
C=CCNC(=O)c1cccc(C(F)(F)F)c1	4.5	0.0293	3.9	-0.824
CCOC(=O)c1ccc(NC(=O)CN(Cc2ccc(Cl)cc2)S(C)(=O)=O)cc1	21.5	-3.42	-2.9	1.78
SMILES	HIV Rev-RRE inh	Cav3 T inh	EphB4 antag	DAT uptake mod
Cn1c(/C=N/c2nc3ccccc3[nH]2)nc2ccccc21	8.8	0.0476	-3.9	-2.45*
COc1ccc(CCN2C(=O)CC(N3CCN(c4ccccn4)CC3)C2=O)cc1OC (stereo unspecified)	4.2	0.387	6.5	1.75
Cc1ccc2cc(CN(CCCN3CCOCC3)C(c3nnnn3Cc3ccco3)C(C)C)c(=O)[nH]c2c1C (stereo unspecified)	12.7	0.115	4.0	3.67*
CC(=O)n1cc([C@H]2C=C(C(=O)N3CCN(Cc4ccccc4)CC3)O[C@@H](OCc3ccc(CO)cc3)C2)c2ccccc21	.	0.0131	.	-0.0942
CCC(C)(C)n1nnnc1C(c1cccnc1)N1CCN(c2cccc(C(F)(F)F)c2)CC1 (stereo unspecified)	3.4	-5.1*	1.3	0.473
COc1ccc(CC(=O)NC2CC(C)(C)NC(C)(C)C2)cc1	4.8	0.0819	0.9	-0.935
Cc1ccc(/C=N/n2nnnc2N)cc1[N+](=O)[O-]	8.0	-1.51	0.0	-8.87*
COc1ccc(NC(=O)CCN2CCN(S(=O)(=O)c3ccc(Cl)cc3)CC2)cc1	9.6	0.00985	0.2	1.02
Cc1ccc(-c2nnc(CSc3nnc(COc4ccccc4)n3-c3ccccc3)o2)cc1	8.6	-6.96*	7.3	0.862
O=C(OCc1ccccc1Cl)c1ccc(-n2cnnc2)cc1	1.5	0.558	0.1	-0.0679
O=C(Nc1ccncc1)c1ccc2c(c1)C(=O)N(C1CCCCC1)C2=O	-1.2	0.0762	-6.0	-0.587
CCOC(=O)c1sc(NC(=O)CSc2nnc(C)s2)c(C(=O)OCC)c1C	15.9	-3.58	1.1	-0.72
O=C(CSc1nnc(-c2ccccc2)n1Cc1ccco1)Nc1ccc2c(c1)OCCO2	7.3	-1.04	0.5	-0.123
O=C(Cc1cccc2ccccc12)N1CCCc2ccccc21	3.3	-4.49*	6.6	0.436
CSCC[C@H](NC(=O)c1nn(C)c(=O)c2ccccc12)c1nc2ccccc2[nH]1	0.2	0.202	-0.2	0.549
C(=C\c1ccccc1)/CSc1nnc(-c2cnccn2)n1Cc1ccco1	5.5	-3.45*	-8.2	0.186
COc1ccc2[nH]c3c(NCCCN4CCCC4=O)ncnc3c2c1	3.7	1.15	1.2	2.92*
CC1=C(C(=O)OCC(C)C)[C@]23C(=O)c4ccccc4[C@@]2(O1)OC(N)=C3C#N	9.7	-3.92	-13.5	0.101
O=C(CSc1cn(Cc2ccccc2)c2ccccc12)Nc1nccs1	3.4	-4.35*	-0.7	-0.237
CC1CC(NC(=O)c2cnc3n(c2=O)CCS3)CC(C)(C)C1 (stereo unspecified)	.	-0.529	.	-2.57*
Cc1cnc(Nc2nc3ccccc3o2)nc1C(=O)Nc1cccc(C(F)(F)F)c1	5.6	-6.14*	-3.9	-0.285
C=C(C)c1cccc(C(C)(C)NC(=O)N2CCN(C/C=C/c3ccccc3)CC2)c1	0.8	-3.4	9.4	1.98
Cc1ccc(-n2ncc3c(=O)n(CC(=O)N4CCCCCC4)cnc32)cc1	9.9	0.462	15.9*	0.545
CCCCC(=O)Nc1ccc(C(=O)NNC(=O)c2ccccc2Br)cc1	2.4	0.091	6.9	-0.377
COc1ccc(C(OC(=O)c2cccs2)C(=O)NCC2CCCO2)cc1 (stereo unspecified)	0.7	2.39	-0.3	0.0637
CCC(C)NS(=O)(=O)c1ccc(OC)c(Cl)c1Cl (stereo unspecified)	7.4	-2.91	2.7	0.0113

Compound activity: PubChem BioAssay, several laboratories
